For 2 compounds, IC50 and EC50 results are on record in ChEMBL document CHEMBL4699605, “Synthesis and biological evaluation of novel flexible nucleoside analogues that inhibit flavivirus replication in vitro” (Bioorg Med Chem, 2020).

Experiment [1] is described as follows: Inhibition of Dengue virus 2'-O methyltransferase incubated for 15 mins followed by [methyl-3-H]-AdoMet addition and measured after 30 mins by microbeta counter method. The essentials:
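DENV-3 2′-O-MTase (0.5 µM) in 40 mM Tris-HCl pH 7.5 and 5 mM DTT with 1 µM capped RNA GpppAC5 and 10 µM AdoMet containing [3H]AdoMet, 30 °C for 30 min. Stopped by 20-fold dilution in ice-cold 100 µM AdoHcy. RNA captured on DEAE filter, washed, and transferred radioactivity counted. Inhibitor serially diluted, points in triplicate; IC50 from logistic dose-response fit with slope factor.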

The nature of experiment [2]: Inhibition of Dengue virus N-7 methyltransferase incubated for 15 mins followed by [methyl-3-H]-AdoMet addition and measured after 15 mins by microbeta counter method.
The test system of a further experiment is dengue virus type 2. In words: Antiviral activity against DENV-2 infected in African green monkey Vero cells assessed as virus titer reduction incubated for 48 hrs by plaque assay. It counts as functional, organism-based.

In the case of `Nc1ncnc2c1ncn2[C@@H]1O[C@H](C[C@@H](N)CC[C@H](N)C(=O)O)[C@@H](O)[C@H]1O` [SINEFUNGIN], the IC50 (commonly the concentration that inhibits the measured activity by half) in experiment [1] amounted to 41 nM; in experiment [2], 30 nM.

`C#C[C@@]1(O)[C@H](O)[C@@H](CO)O[C@H]1n1ccc2c(N)ncnc21`: the EC50 (in general, the concentration giving half of the maximal effect) in the experiment with dengue virus type 2 stood at 640 nM.
